Laboratory results as given in ChEMBL document CHEMBL4138288, “Crispenes F and G, cis-Clerodane Furanoditerpenoids from Tinospora crispa, Inhibit STAT3 Dimerization” (J Nat Prod, 2018).

How the values were obtained:
MDA-MB-231 = assay: Cytotoxicity against human MDA-MB-231 cells assessed as reduction in cell viability after 24 hrs by MTT assay; type: functional, cell-based; conditions: MDA-MB-231, 24 h
Outline: (§1)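 Cells kept at 37 °C, 5% CO2. MDA-MB-231 were grown in DMEM with 10% FBS, 2 mM L-glutamine, NEAA and pen-strep, seeded at 2500 cells/well. A4 were grown in RPMI 1640 with 10% FBS and pen-strep, seeded at 5000 cells/well. WI-38 were grown in DMEM with 10% FBS, seeded at 5000 cells/well. Plates rested 24 h before compound was added in triplicate. MTT absorbance was read at 570 nm.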

[1] = Inhibition of FAM-pYLPQTV binding to unphosphorylated STAT3 beta (unknown origin) expressed in Escherichia coli BL21 Rosetta cells after 5 mins by fluorescence polarization assay; set-up: species or system Homo sapiens
Outline: (§2)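 Unphosphorylated STAT3βtc was expressed in E. coli with IPTG induction overnight at 21 °C, then purified by ion exchange. In PBS pH 7.4, 350 nM protein was mixed with 10 nM FAM-pYLPQTV (final). Base polarization was read, inhibitor was added, the plate was shaken 5 min and read again. % inhibition = (X−Y)/X×100, each term corrected for free probe.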

Homo sapiens [2] = species on record: Homo sapiens; assay: Inhibition of unphosphorylated STAT3 beta dimerization (unknown origin) expressed in Escherichia coli BL21 Rosetta cells at 100 uM after 5 mins by fluorescence polarization assay relative to pYLKTKF
Outline: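 Same STAT3βtc/FAM-pYLPQTV polarization displacement setup: 350 nM protein, 10 nM probe, PBS pH 7.4, 5 min after addition. Ligand tested at 100 μM. Its % inhibition (B) was expressed as B/A×100, where A is the % inhibition from 100 μM […], taken as 100%.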

Homo sapiens [3] = species on record: Homo sapiens; assay: Inhibition of unphosphorylated STAT3 beta dimerization (unknown origin) expressed in Escherichia coli BL21 Rosetta cells at 100 uM after 5 mins by fluorescence polarization assay relative to STA-21
[4] = Cytotoxicity against human A4 cells assessed as reduction in cell viability after 24 hrs by MTT assay; type: functional, cell-based; outline: as §1
[5] = Inhibition of unphosphorylated STAT3 beta dimerization (unknown origin) expressed in Escherichia coli BL21 Rosetta cells after 5 mins by fluorescence polarization assay; set-up: species or system Homo sapiens; outline: as §2
WI-38 = assay: Cytotoxicity against human WI38 cells assessed as reduction in cell viability at 100 uM after 24 hrs by MTT assay; type: cell-based; conditions: wi-38, 24 h; outline: as §1

IC50 [1] [µM]	IC50 [5] [µM]	SMILES	IC50 (MDA-MB-231) [µM]	inhibition (Homo sapiens [2]) [%]	inhibition (Homo sapiens [3]) [%]	IC50 [4] [µM]	Activity (WI-38)
17	17	C[C@@]1(CC(O)c2ccoc2)C(C(=O)O)=CC[C@]2(C)[C@H]1[C@H]1C=C[C@@]2(O)C(=O)O1 (stereo not given in full)	7.8	72	130	> 10	Non-Toxic
42	42	COC(=O)C1=C[C@H](O)C[C@H]2[C@@]1(C)C=C[C@](O)(C(=O)O)[C@@]2(C)CC(OC(C)=O)c1ccoc1 (stereo not given in full)	10	60	119	> 10	Non-Toxic
		C[C@H]1C[C@H]2OC(=O)[C@@]34O[C@@H]3CC[C@@H]([C@]1(C)CCC1=CCOC1=O)[C@@]24C	5.4				
